Assay results from ChEMBL document CHEMBL1138580, “Natural polyprenylated benzophenones inhibiting cysteine and serine proteases” (Eur J Med Chem, 2009).
Active and inactive are the calls of the source. No cut-off for these calls is given here.

Columns and labels:
[1] = Inhibition of trypsin at 50 uM preincubated for 5 mins before addition of increasing concentration of substrate Z-FR-AMC
Papain (Carica papaya) [2] = target: T1, Papain (Carica papaya) (UniProt P00784); test: Inhibition of Carica papaya papain at 50 uM preincubated before DTT addition by fluorescence measurement
T1 sequence (whole entry): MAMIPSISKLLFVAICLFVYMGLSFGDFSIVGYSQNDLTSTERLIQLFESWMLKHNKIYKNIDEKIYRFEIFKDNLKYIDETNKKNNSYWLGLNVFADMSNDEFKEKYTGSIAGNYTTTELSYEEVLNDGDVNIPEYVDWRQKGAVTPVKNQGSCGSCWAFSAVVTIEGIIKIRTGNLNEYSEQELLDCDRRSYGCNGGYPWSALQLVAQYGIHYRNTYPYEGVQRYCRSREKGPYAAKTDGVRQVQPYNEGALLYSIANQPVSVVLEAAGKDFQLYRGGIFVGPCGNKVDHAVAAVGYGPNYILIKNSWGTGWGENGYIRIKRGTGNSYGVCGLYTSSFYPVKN

[3] = Inhibition of trypsin by spectrofluorimetry
Cathepsin B = Cathepsin B (Homo sapiens, UniProt P07858); test: Inhibition of cathepsin B by spectrofluorimetry
How it was run: (§1)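 Enzyme (papain and CatB DTT 10 mM-activated; trypsin not) incubated 5 min at 25 °C with DMSO-dissolved inhibitor, five concentrations; Z-FR-AMC started reaction, AMC ex 380/em 460 nm. Papain: phosphate 50 mM pH 6.8, EDTA 1.0 mM, 7.8 nM. CatB: Tris–HCl 50 mM pH 7.5, EDTA 5 mM, 1.0 nM. Trypsin: Tris–HCl pH 7.5, CaCl2 10 mM, 56.1 nM. IC50 from time-course dose–response; triplicate.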

Papain (Carica papaya) [4] = target: T1, Papain (Carica papaya); test: Inhibition of Carica papaya papain at 50 uM preincubated for 5 mins before addition of increasing concentration of substrate Z-FR-AMC
Papain = target: T2, Papain (Carica papaya, UniProt P00784); test: Inhibition of Carica papaya papain by spectrofluorimetry; how it was run: as §1
T2 sequence (P00784 whole entry): T1 sequence (whole entry)

Papain (Carica papaya) [5] = target: T1, Papain (Carica papaya); settings: 0.5 uM
Papain (Carica papaya) [6] = target: T1, Papain (Carica papaya); settings: 0.2 uM
Papain (Carica papaya) [7] = target: T1, Papain (Carica papaya); test: Inhibition of Carica papaya papain assessed as residual enzyme activity at 9 uM after 30 mins
[8] = Inhibition of trypsin assessed as residual enzyme activity at 10 uM after 30 mins
Cathepsin G = target: T3, Cathepsin G (Homo sapiens, UniProt P08311); test: Inhibition of cathepsin G by spectrofluorimetry
T3 sequence (P08311 whole entry): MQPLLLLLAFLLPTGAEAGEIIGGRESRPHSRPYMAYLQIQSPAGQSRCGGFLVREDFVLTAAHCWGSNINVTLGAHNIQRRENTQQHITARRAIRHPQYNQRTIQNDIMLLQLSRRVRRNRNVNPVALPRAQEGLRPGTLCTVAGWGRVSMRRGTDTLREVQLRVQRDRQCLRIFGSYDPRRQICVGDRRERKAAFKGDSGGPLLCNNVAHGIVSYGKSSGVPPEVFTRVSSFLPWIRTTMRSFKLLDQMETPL

For `O=C(c1ccccc1O)c1ccc(O)cc1O`, the inhibition [1] was “inactive”, the inhibition (Papain (Carica papaya) [2]) was “inactive” and the IC50 [3] was 301 µM. The IC50 (Cathepsin B) was 198 µM, the inhibition (Papain (Carica papaya) [4]) was “inactive” and the IC50 (Papain) was 693 µM.
For `O=C(c1ccccc1)c1ccccc1` [BENZOPHENONE], the inhibition [1] was “inactive”, the inhibition (Papain (Carica papaya) [2]) was “inactive” and the IC50 [3] was 3470 µM. For the same compound, the IC50 (Cathepsin B) was 289 µM, the inhibition (Papain (Carica papaya) [4]) was “inactive” and the IC50 (Papain) was 3460 µM.
For `CC(C)C[C@H](NC(=O)[C@H]1O[C@@H]1C(=O)O)C(=O)NCCCCN=C(N)N` [E-64], the inhibition (Papain (Carica papaya) [5]) was “Active”, the inhibition (Papain (Carica papaya) [6]) was “Active” and the IC50 (Papain) was 0.047 µM.
For `CC(C)=CC[C@H]1C[C@@]2(CC=C(C)C)C(=O)C(C(=O)c3ccccc3)=C(O)[C@H](C2=O)C1(C)C` [GARCINIAPHENONE], the inhibition [1] was “inactive”, the inhibition (Papain (Carica papaya) [2]) was “inactive” and the IC50 [3] was 104 µM. For the same compound, the inhibition (Papain (Carica papaya) [7]) was “Active”, the IC50 (Cathepsin B) was 103 µM and the inhibition (Papain (Carica papaya) [4]) was “inactive”. For the same compound, the IC50 (Papain) was 131 µM and the inhibition [8] was “Active”.
In the case of `CC(C)=CCC[C@]1(C)[C@@H](CC=C(C)C)C[C@]2(CC=C(C)C)C(=O)[C@@]1(CC=C(C)C)C(=O)C(C(=O)c1ccc(O)c(O)c1)=C2O` [GUTTIFERONE A], the IC50 (Cathepsin G) is reported as 2.7 µM, the inhibition (Papain (Carica papaya) [2]) is reported as “Active” and the inhibition (Papain (Carica papaya) [7]) is reported as “Active”. The IC50 (Cathepsin B) was 2.1 µM, the inhibition (Papain (Carica papaya) [4]) was “Active” and the IC50 (Papain) was 1.9 µM.
In the case of `CC(=O)N[C@@H](CC(C)C)C(=O)N[C@@H](CC(C)C)C(=O)N[C@H](C=O)CCCNC(=N)N` [LEUPEPTIN], the IC50 (Cathepsin B) is reported as 0.047 µM.
